Data taken from PubChem BioAssay.
Active and inactive are the calls of the source.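 Rule for the calls, unless noted: active = viability at or under a set limit in both replicates, limit being median viability minus 3 SD (cut at about 48% in these data, passing the limit was not always enough); inconclusive = at or under the limit in just one replicate; inactive = at or above the limit in both replicates.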

Experiments:
[1] = Her2 expression decrease, cell viability multiplex – SKBR3 breast tumor cells, AlphaScreen, ATP viability, primary screen (AID 461;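 active = Her2 level under about 52% in both replicate screens, with viability over 70% of control, limit read from the data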;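 for Her2 level: lower value means less Her2 protein in the cells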;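 for viability: percent of carrier control wells set as 100% viability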); settings: SKBR3 Her2 protein level, 18-24 h, measured here: SKBR3 viability, ATP luminescence, at 10 µM
[2] = target: Receptor tyrosine-protein kinase erbB-2 (Homo sapiens) (UniProt P04626); test: as above; settings: 18-24 h, at 10 µM, stronger effect = lower value
[3] = reduced viability of SK-BR-3 breast cancer cells – cell-based, 24 h, human, pilot screen (AID 572;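 active = viability at or below 10% of carrier control in both of two separate runs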;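 note: compound exposure lasted between 18 and 24 h rather than exactly 24 h; 100% = carrier-treated control wells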); settings: SK-BR-3 viability, CellTiter-Glo luminescence, at 10 µM, stronger effect = lower value
[4] = HUVEC growth inhibition – cell-based, human, primary screen (AID 575;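 active = viability at or below 30% in both replicate assays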;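 note: 100% = median of untreated cell wells with 0.1% DMSO on each plate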); settings: HUVEC proliferation, CellTiter-Glo luminescence, 72 h; at 10 µM; stronger effect = lower value
In short: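 Timing: 72 h treatment at 37 °C; material: HUVEC primary cells; technique: CellTiter-Glo luminescence measuring cellular ATP; controls: vehicle and MePR control wells; measure: percent of median DMSO-control luminescence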

[5] = H69AR cell proliferation blockers – human, duplicate replicates, primary screen (AID 580); settings: H69AR lung tumor cells viability, ATP luminescence, 72 h; at 10 µM; stronger effect = lower value;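 note: 100% = mean luminescence of untreated wells and 0% = no signal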
[6] = MRP1 drug-resistance reversers in H69AR cells – cell-based, doxorubicin co-treatment, pilot screen (AID 601;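 active = viability loss from added drug above about 55%, and viability with drug at most 40%, in both replicates, limit read from the data, passing the limit was not always enough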); settings: CellTiter-Glo, 72 h, at 10 µM; for differential viability (reversal): stronger effect = higher value
[7] = yeast transport mutant growth inhibition pilot in 384-well plates, post-Golgi transport modulator project (AID 636; in the data active = inhibition above about 31%); settings: absorbance 615 nm, about 18 h, stronger effect = higher value
[8] = growth suppression of yeast trafficking mutant, preliminary HTS, modulators of trafficking downstream of Golgi apparatus project, 1536-format plate, OD 615 nm (AID 637; in the data active = inhibition above about 30%); settings: yeast transport mutant growth, absorbance 615 nm, 18 h; stronger effect = higher value
[9] = H69AR cells + 2 uM doxorubicin, measured here: viability with 2 uM doxorubicin, stronger effect = lower value
[10] = H69AR cells, compound alone cytotoxicity

Sequence of Receptor tyrosine-protein kinase erbB-2 (Homo sapiens) (P04626 whole entry, looked up): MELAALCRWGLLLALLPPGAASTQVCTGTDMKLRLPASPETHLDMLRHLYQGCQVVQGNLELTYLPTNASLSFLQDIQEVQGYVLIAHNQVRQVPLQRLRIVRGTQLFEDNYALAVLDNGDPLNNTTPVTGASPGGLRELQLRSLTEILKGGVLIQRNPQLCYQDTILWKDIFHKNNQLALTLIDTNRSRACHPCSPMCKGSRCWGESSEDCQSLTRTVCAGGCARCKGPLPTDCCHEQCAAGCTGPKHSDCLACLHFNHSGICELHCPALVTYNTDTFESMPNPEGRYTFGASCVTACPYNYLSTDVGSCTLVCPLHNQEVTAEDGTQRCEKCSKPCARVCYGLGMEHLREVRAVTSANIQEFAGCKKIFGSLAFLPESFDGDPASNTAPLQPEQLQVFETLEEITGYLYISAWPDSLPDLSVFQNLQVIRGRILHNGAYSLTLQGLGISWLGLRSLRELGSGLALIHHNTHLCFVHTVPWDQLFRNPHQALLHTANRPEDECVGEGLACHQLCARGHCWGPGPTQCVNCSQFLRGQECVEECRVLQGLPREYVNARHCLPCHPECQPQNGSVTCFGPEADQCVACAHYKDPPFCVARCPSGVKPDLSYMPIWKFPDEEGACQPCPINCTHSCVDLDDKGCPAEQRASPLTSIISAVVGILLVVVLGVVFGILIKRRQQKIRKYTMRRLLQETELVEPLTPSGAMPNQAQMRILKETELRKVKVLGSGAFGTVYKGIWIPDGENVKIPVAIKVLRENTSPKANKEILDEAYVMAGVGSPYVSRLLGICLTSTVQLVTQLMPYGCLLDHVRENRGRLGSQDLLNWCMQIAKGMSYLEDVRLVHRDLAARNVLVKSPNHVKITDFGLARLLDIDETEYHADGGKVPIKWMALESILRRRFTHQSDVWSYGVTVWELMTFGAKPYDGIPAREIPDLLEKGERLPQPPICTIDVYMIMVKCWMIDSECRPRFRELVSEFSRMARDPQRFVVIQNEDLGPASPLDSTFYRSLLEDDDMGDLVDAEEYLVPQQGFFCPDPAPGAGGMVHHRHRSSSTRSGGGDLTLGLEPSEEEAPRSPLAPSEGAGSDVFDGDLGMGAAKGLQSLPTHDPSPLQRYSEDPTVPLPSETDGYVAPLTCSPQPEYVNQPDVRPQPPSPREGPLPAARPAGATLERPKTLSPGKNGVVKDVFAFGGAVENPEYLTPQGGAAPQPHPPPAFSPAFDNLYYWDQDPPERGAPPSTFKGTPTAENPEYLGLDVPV

| Structure (SMILES) | viability [1] [%] | Her2 level [2] | viability [3] | viability [4] | viability [5] | differential viability (reversal) ([6]; H69AR cells + 2 uM doxorubicin) | viability [6, 9] [%] | viability [6, 10] [%] | inhibition [7] | inhibition [8] |
| --- | --- | --- | --- | --- | --- | --- | --- | --- | --- | --- |
| Cc1ccc(S(=O)(=O)N2CCOCC2)cc1C(=O)OCC(=O)N1CCc2ccccc2C1 | 82.5 | 87.5% (inactive) | 82.5% (inactive) | 99.9% (inactive) | 87.9% (inactive) | -7.28% (inactive) | 95.2 | 87.9 | -4% (inactive) | 2.95% (inactive) |
| CCOC(=O)COc1ccc(C2NC(C(=O)O)CS2)cc1 (stereo not given) | 94.5 | 102% (inactive) | 94.5% (inactive) | 83.4% (inactive) | 102% (inactive) | 5.91% (inactive) | 96.3 | 102 | -3.03% (inactive) | -7.5% (inactive) |
| O=C1CC(N2CCN(c3ccc(Cl)c(Cl)c3)CC2)C(=O)N1 (stereo not given) | 67.5 | 103% (inactive) | 67.5% (inactive) | 76.5% (inactive) | 107% (inactive) | 18.3% (inactive) | 89.1 | 107 | -2.84% (inactive) | 27.7% (inactive) |
| O=C(CP(=O)(CO)CO)c1ccc(Cl)cc1 | 100 | 95% (inactive) | 100% (inactive) | 100% (inactive) | 101% (inactive) | 8.5% (inactive) | 92.3 | 101 | -0.26% (inactive) | -2.18% (inactive) |
| COc1ccc(-c2noc(-c3ccccc3C(=O)Nc3cccnc3)n2)cc1OC | 89.5 | 83% (inactive) | 89.5% (inactive) | 80.6% (inactive) | 90.4% (inactive) | 14.8% (inactive) | 75.7 | 90.4 | -3.6% (inactive) | -2.38% (inactive) |
| O=C(O)C1CCCN1S(=O)(=O)c1ccc2ccccc2c1 (stereo not given) | 106 | 110% (inactive) | 106% (inactive) | 101% (inactive) | 95.6% (inactive) | -12% (inactive) | 108 | 95.6 | 0.27% (inactive) | 9.51% (inactive) |
| COc1cc(C)nc(NS(=O)(=O)c2ccc(C)cc2)n1 | 122 | 88% (inactive) | 122% (inactive) | 98.5% (inactive) | 84.9% (inactive) | -1.31% (inactive) | 86.2 | 84.9 | -3.82% (inactive) | 0.65% (inactive) |
| Cn1c(SCC(=O)Nc2ccc3c(c2)OCO3)nnc1-c1cnccn1 | 106 | 82.5% (inactive) | 106% (inactive) | 93.5% (inactive) | 94.6% (inactive) | 6.5% (inactive) | 88.1 | 94.6 | -6.05% (inactive) | 2.33% (inactive) |
| COc1ccc(C(=O)c2ccccc2)c(O)c1 | 86.5 | 110% (inactive) | 86.5% (inactive) | 97.7% (inactive) | 106% (inactive) | 13.6% (inactive) | 92 | 106 | -3.33% (inactive) | 22.7% (inactive) |
| COc1cccc(C(=O)Nc2ccc(C)cc2)c1 | 99 | 102% (inactive) | 99% (inactive) | 84.6% (inactive) | 92.3% (inactive) | 3.96% (inactive) | 88.3 | 92.3 | -3.47% (inactive) | -7.46% (inactive) |
| CC1Oc2ccccc2N(CC(=O)N(Cc2ccccc2)Cc2ccccn2)C1=O (stereo not given) | 108 | 100% (inactive) | 108% (inactive) | 110% (inactive) | 88.6% (inactive) | -1.47% (inactive) | 90.1 | 88.6 | -5.54% (inactive) | -10% (inactive) |
| COc1ccc(S(=O)(=O)N(C)CC(=O)N2CCCCC2)cc1Cl | 80 | 106% (inactive) | 80% (inactive) | 96.6% (inactive) | 93.5% (inactive) | 6.07% (inactive) | 87.4 | 93.5 | -5.41% (inactive) | 1.8% (inactive) |
| CCOc1ccc(NC(=O)c2ccccc2O)cc1 | 87.5 | 87.5% (inactive) | 87.5% (inactive) | 90.4% (inactive) | 101% (inactive) | 10.1% (inactive) | 90.5 | 101 | -1.22% (inactive) | -2.7% (inactive) |
| CCNC(=O)COc1ccc(Br)cc1Cl | 96 | 91% (inactive) | 96% (inactive) | 92.1% (inactive) | 93.2% (inactive) | -4.36% (inactive) | 97.6 | 93.2 | -5% (inactive) | -1.9% (inactive) |
| Cc1cc(C)nc(N2CCC(C(=O)NCc3cccc(C(F)(F)F)c3)CC2)n1 | 104 | 100% (inactive) | 104% (inactive) | 76.6% (inactive) | 91.1% (inactive) | 4.94% (inactive) | 86.2 | 91.1 | -6.08% (inactive) | -2.33% (inactive) |
